The source of these data is ChEMBL document CHEMBL1155787, “Synthesis and biological evaluation of new disubstituted analogues of 6-methoxy-3-(3',4',5'-trimethoxybenzoyl)-1H-indole (BPR0L075), as potential antivascular agents” (Bioorg Med Chem, 2008).

The term IC50 denotes the concentration that inhibits the measured activity by half.

The test system of one assay is B16. Put plainly: Cytotoxicity against mouse B16 cells assessed as cell viability after 48 hrs by MTT test. The assay is classed as functional, cell-based. Conditions: B16, 48 h. The gist of the method: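 Murine B16 melanoma cells grown in DMEM with 2 mM L-glutamine, 10% FBS and penicillin/streptomycin at 37 °C, 5% CO2. Cells plated at 5000/well. After 24 h, compound added in triplicate at final 0.25 ng/mL to 25 µg/mL in 10-fold dilutions (DMSO stock, 1% DMSO controls). IC50 from 3–7 independent triplicate experiments.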
On the technique in general: Tetrazolium dyes change colour on reduction, which living cells bring about.

For a further assay, the system named is EA.hy 926. As to the kind of experiment: Induction of morphological changes in human EA.hy 926 cells assessed as rounding up after 2 hrs. It counts as functional. A digest of the protocol: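 EA.hy 926 cells (HUVEC–A549 fusion line) grown in DMEM with 2 mM glutamine, 10% FBS and penicillin/streptomycin at 37 °C, 5% CO2. Plated at 5000 cells/well and exposed in triplicate to 10-fold dilutions for 2 h. Solvent control was 1% DMSO. Wells photographed at the centre. Value is the lowest concentration at which rounding up was seen.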

The species entered for a further assay is Bos taurus. Put plainly: Ratio of IC50 of drug to IC50 of colchicine for calf brain tubulin polymerization. A digest of the protocol: (§1)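 Calf brain tubulin purified by three assembly–disassembly cycles, used at a final 2–3 mg/mL in pH 6.6 buffer (0.1 M MES, 0.5 mM MgCl2, 2 mM EGTA, 1 mM GTP). Assembly followed by turbidity at 400 nm at 37 °C.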
A short description of assay [1]: Inhibition of tubulin polymerization. The gist of the method: as §1

Active and inactive are the calls of the source. The calls are words filed in the database; no cut-off is given here.

Take `COc1cc2c(C(=O)c3cc(OC)c(OC)c(OC)c3)c[nH]c2cc1OS(C)(=O)=O`: in the assay with B16, the 50% inhibitory concentration (IC50) is 32.4 µM. In addition, the Activity in the assay with EA.hy 926 came to 28.71 µM. Moreover, the outcome in the assay listed under Bos taurus was inactive.
In the case of `COc1cc2c(cc1OS(C)(=O)=O)c(C(=O)c1cc(OC)c(OC)c(OC)c1)cn2S(=O)(=O)c1ccccc1`, the IC50 with B16 was 3.29 µM. Moreover, in the assay with EA.hy 926, the Activity amounted to 10.86 µM. In the assay filed under Bos taurus, the Ratio IC50 worked out at 15.
For `COc1cc(C(=O)c2c[nH]c3c(OS(C)(=O)=O)c(OC)ccc23)cc(OC)c1OC`, in that order: 0.17 µM, 0.013 µM and 2.7.
For the compound `COc1cc2[nH]cc(C(=O)c3cc(OC)c(OC)c(OC)c3)c2cc1OS(C)(=O)=O`, in the assay on B16, the 50% inhibitory concentration (IC50) came to 13.7 µM. Also, in the assay on EA.hy 926, the Activity stood at 14.35 µM. For the same compound, the result in the assay listed under Bos taurus was inactive.
As to `COc1cc2c(C(=O)c3cc(OC)c(OC)c(OC)c3)c[nH]c2cc1O`, in the assay on B16, the IC50 turned out to be 5.07 µM. Further, in the assay on EA.hy 926, the Activity came out at 8.74 µM. For the same compound, the Ratio IC50 in the assay listed under Bos taurus was determined as 12.
Turning to `COc1cc2c(c(OC)c1OC)-c1ccc(OC)c(=O)cc1[C@@H](NC(C)=O)CC2` [COLCHICINE], the 50% inhibitory concentration (IC50) with B16 came to 0.031 µM. In addition, the Activity in the assay with EA.hy 926 was 0.003 µM.
With `COc1ccc2c(C(=O)c3cc(OC)c(OC)c(OC)c3)c[nH]c2c1`, the values for the half-maximal inhibitory concentration (IC50) (in the assay with B16; in assay [1]) were 0.013 µM and 2.8 µM, respectively. In the assay with EA.hy 926, the Activity turned out to be 0.007 µM. Besides, the Ratio IC50 in the assay filed under Bos taurus is 0.4.
For `COc1ccc(/C=C\c2cc(OC)c(OC)c(OC)c2)cc1O` [COMBRETASTATIN A4], in that order: 0.003 µM, 2.2 µM, 0.008 µM and 0.7.
Turning to `COc1cc2c(C(=O)c3cc(OC)c(OC)c(OC)c3)cn(S(=O)(=O)c3ccccc3)c2cc1OS(C)(=O)=O`, the IC50 with B16 turned out to be 3.14 µM. In the assay on EA.hy 926, the Activity was 1.3 µM. The Ratio IC50 in the assay listed under Bos taurus is 18.
